From ChEMBL document CHEMBL1799918, “Growth inhibitory activities of oxyprenylated and non-prenylated naturally occurring phenylpropanoids in cancer cell lines” (Bioorg Med Chem Lett, 2011)

Columns and labels:
[1] = Cytotoxicity against human U373 cells after 72 hrs by MTT assay; format: functional, cell-based, U-373MG ATCC; details: U373 MG
How it was run: (§1)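 MTT colorimetric assay on human cancer cell lines; IC50 growth inhibitory concentration determined in vitro for each compound.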

[2] = Cytotoxicity against human OE21 cells after 72 hrs by MTT assay; format: functional, cell-based; details: OE21, 72 h; how it was run: as §1
[3] = system: A549; assay: Cytotoxicity against human A549 cells after 72 hrs by MTT assay; format: functional, cell-based; details: A549, 72 h; how it was run: as §1
[4] = system: PC-3; assay: Cytotoxicity against human PC3 cells after 72 hrs by MTT assay; format: functional, cell-based; details: PC-3, 72 h; how it was run: as §1
[5] = system: SK-MEL-28; assay: Cytotoxicity against human SK-MEL-28 cells after 72 hrs by MTT assay; format: functional, cell-based; details: SK-MEL-28, 72 h; how it was run: as §1
[6] = system: LoVo; assay: Cytotoxicity against human LoVo cells after 72 hrs by MTT assay; format: functional, cell-based; how it was run: as §1
[7] = Induction of human U373 cell death assessed as morphological changes at MTT assay-related IC50 after 72 hrs by quantitative video microscopy; format: functional, U-373MG ATCC
[8] = Cytotoxicity against human U373 cells assessed as growth inhibition at MTT assay-related IC50 by quantitative video microscopy relative to control; format: functional, U-373MG ATCC
[9] = Cytostatic activity against human U373 cells assessed as growth inhibition at MTT assay-related IC50 by quantitative video microscopy relative to control; format: functional, U-373MG ATCC

| Compound | IC50 [1] [µM] | IC50 [2] [µM] | IC50 [3] [µM] | IC50 [4] [µM] | IC50 [5] [µM] | IC50 [6] [µM] | Activity [7] [%] | growth inhibition (GI) [8] [%] | growth inhibition (GI) [9] [%] |
| --- | --- | --- | --- | --- | --- | --- | --- | --- | --- |
| CC(C)=CCOc1ccc2ccc(=O)oc2c1 [7-PRENYLOXYCOUMARIN] | > 100 | 79 | > 100 | > 100 | > 100 | 82 |  |  |  |
| COc1cc(C(=O)O)ccc1OCC=C(C)C | > 100 | > 100 | > 100 | > 100 | > 100 | > 100 |  |  |  |
| CC(C)=CCOc1ccc(C(=O)/C=C/c2ccccc2)c(O)c1 [CORDOIN] | 53 | 39 | 54 | 71 | 81 | 58 | 88 | 95 |  |
| COc1c(OCC=C(C)C)ccc2ccc(=O)oc12 [LACINARTIN] | 70 | > 100 | 95 | 46 | > 100 | 40 | 37 | 80 |  |
| COc1cc(/C=C/C=O)cc(OC)c1OCC=C(C)C | 30 | 29 | 68 | 28 | 32 | 31 | 100 | 90 |  |
| COc1cc(/C=C/C=O)cc(OC)c1O | 56 | 39 | > 100 | 63 | 66 | 33 | 2 |  | 50 |
| Cc1cc(O)c2c(c1)C(=O)c1cc(O)cc(O)c1C2=O [EMODIN] | 31 | 29 | 28 | 35 | 35 | 27 | 99 | 90 |  |
| CC(=O)c1c(O)cc(OC/C=C(\C)CC/C=C(\C)CCC=C(C)C)cc1O | 33 | 18 | 26 | 38 | 33 | 32 | 42 | 70 |  |
| COc1cc(/C=C/C=O)ccc1O [CONIFERYL ALDEHYDE] | 28 | 29 | 59 | 35 | 33 | 23 | 13 |  | 50 |
| COc1cc(/C=C/C=O)ccc1OC/C=C(\C)CCC=C(C)C | 7 | 34 | 5 | 24 | 28 | 12 | 26 | 80 |  |
| O=C(O)c1ccc(O)cc1 [PARABEN] | > 100 | 71 | > 100 | > 100 | > 100 | 94 |  |  |  |
| COc1cc(/C=C/C(=O)O)ccc1O [FERULATE] | > 100 | 68 | > 100 | > 100 | > 100 | 95 |  |  |  |
| CC(C)=CCC/C(C)=C/COc1ccc(/C=C/C(=O)O)cc1 | > 100 | > 100 | > 100 | > 100 | > 100 | > 100 |  |  |  |
| COc1cc(/C=C/CO)cc(OC)c1OCC=C(C)C | > 100 | > 100 | > 100 | > 100 | > 100 | > 100 |  |  |  |
| COc1cc(/C=C/C(=O)O)ccc1OCC=C(C)C [BOROPINIC ACID] | > 100 | > 100 | > 100 | > 100 | > 100 | > 100 |  |  |  |
| CC(C)=CCC/C(C)=C/COc1cc(O)c2c(c1)C(=O)c1cc(C)cc(O)c1C2=O | 18 | > 100 | 32 | 30 | 40 | 14 | 100 | 90 |  |
| COc1cc(/C=C/CO)cc(OC)c1OC/C=C(\C)CCC=C(C)C [NELUMOL A] | 42 | 39 | 76 | 40 | 72 | 38 | 17 | 80 |  |
| COc1cc(/C=C/C=O)cc(OC)c1OC/C=C(\C)CCC=C(C)C [NELUMAL A] | 8 | 27 | 71 | 39 | 26 | 23 | 100 | 80 |  |
| CC(C)=CCOc1ccc(C(=O)O)cc1 [VALENCIC ACID] | > 100 | > 100 | > 100 | > 100 | > 100 | > 100 |  |  |  |

| Compound | IC50 [1] [µM] | IC50 [2] [µM] | IC50 [3] [µM] | IC50 [4] [µM] | IC50 [5] [µM] | IC50 [6] [µM] | Activity [7] [%] | growth inhibition (GI) [8] [%] | growth inhibition (GI) [9] [%] |
| --- | --- | --- | --- | --- | --- | --- | --- | --- | --- |
| COc1cc(C(=O)O)ccc1O [VANILLIC ACID] | > 100 | 61 | > 100 | > 100 | > 100 | 91 |  |  |  |
| CC(=O)c1c(O)cc(OC/C=C(\C)CCC=C(C)C)cc1O | 29 | 34 | 34 | 48 | 40 | 35 | 15 | 80 |  |
| CC(C)=CCOc1ccc2ccc(=O)oc2c1O | > 100 | > 100 | > 100 | > 100 | > 100 | 92 |  |  |  |
| O=C(/C=C/c1ccccc1)c1ccc(O)cc1O [2',4'-DIHYDROXYCHALCONE] | > 100 | 49 | > 100 | > 100 | 75 | 81 |  |  |  |
| CC(=O)c1ccc(OC/C=C(\C)CCC=C(C)C)cc1O | 48 | 37 | 51 | 27 | 44 | 38 | 17 | 80 |  |
| COc1cc(/C=C/CO)ccc1OC/C=C(\C)CCC=C(C)C | 25 | 23 | 29 | 21 | 31 | 27 | 41 | 80 |  |
| CC(C)=CCC/C(C)=C/COc1ccc2ccc(=O)oc2c1 [AURAPTENE] | 82 | 58 | 82 | 65 | 87 | 66 | 58 | 90 |  |
| COc1cc(/C=C/CO)cc(OC)c1O | > 100 | 80 | > 100 | > 100 | > 100 | > 100 |  |  |  |
| O=c1ccc2ccc(O)cc2o1 [UMBELLIFERONE] | > 100 | 33 | > 100 | > 100 | > 100 | 97 |  |  |  |
| CC(C)=CCOc1ccc(C(=O)/C=C/c2ccc(O)cc2)c(O)c1 | 87 | 58 | 66 | > 100 | > 100 | 57 | 17 | 70 |  |
| O=C(/C=C/c1ccc(O)cc1)c1ccc(O)cc1O [ISOLIQUIRITIGENIN] | 68 | 48 | 85 | 99 | 75 | 57 | 7 |  | 60 |
| CC(=O)c1c(O)cc(O)cc1O [2,4,6-TRIHYDROXYACETOPHENONE] | > 100 | 42 | 100 | > 100 | > 100 | 90 |  |  |  |
| CC(=O)c1ccc(OCC=C(C)C)cc1O | > 100 | > 100 | > 100 | > 100 | > 100 | > 100 |  |  |  |
| O=C(O)/C=C/c1ccc(O)cc1 [COUMARIC ACID] | > 100 | 66 | > 100 | > 100 | > 100 | 82 |  |  |  |
| CC(C)=CCC/C(C)=C/CC/C(C)=C/COc1ccc2ccc(=O)oc2c1 [UMBELLIPRENIN] | 72 | 30 | 71 | 75 | 66 | 50 | 40 | 90 |  |
| CC(C)=CCOc1cc(O)c2c(c1)C(=O)c1cc(C)cc(O)c1C2=O [MADAGASCIN] | 5 | 10 | 20 | 6 | 7 | 8 | 95 | 80 |  |
| COc1cc(/C=C/C(=O)O)ccc1OC/C=C(\C)CCC=C(C)C | > 100 | > 100 | > 100 | > 100 | > 100 | > 100 |  |  |  |
| CC(=O)c1ccc(O)cc1O | > 100 | 45 | > 100 | > 100 | > 100 | 97 |  |  |  |
| COc1cc(/C=C/CO)ccc1O [CONIFERYL ALCOHOL] | 97 | 60 | 85 | 84 | > 100 | 64 | 26 | 80 |  |
